Source: ChEMBL document CHEMBL1122917, “Vinblastin-23-oyl amino acid derivatives: chemistry, physicochemical data, toxicity, and antitumor activities against P388 and L1210 leukemias” (J Med Chem, 1985)

Legend:
Format in all cases: functional
Mus musculus [1] = assay: Number of survivors of DBA2 mice on 30th day after inoculation with L1210 leukemia cell line intravenously at a dose of 55 mg/kg/day; 0/10; settings: route intravenous
Mus musculus [2] = assay: Number of survivors on 60th day at dose 70 mg/kg/day in 10 mice implanted with P388 leukemia cell line
Method in brief: (§1)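 Female DBA2 mice inoculated iv on day 0 with 10^4 P388 cells; single iv treatment on day 1 with drug as sulfate salt in physiological saline. Survival followed; %ILS from all deaths and survivors as (T/C × 100) − 100, maximal MST 30 days; survivors counted on days 30 and 60. Most experiments confirmed three times.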

Mus musculus [3] = assay: Number of survivors on 30th day at dose 40 mg/kg/day in 10 mice implanted with P388 leukemia cell line
Mus musculus [4] = assay: Number of survivors of DBA2 mice on 30th day after inoculation with L1210 leukemia cell line intravenously at a dose of 50 mg/kg/day; 0/10; settings: route intravenous
Mus musculus [5] = assay: Percent increase in life span at dose 30 mg/kg/day in 10 mice implanted with P388 leukemia cell line; method in brief: as §1
Mus musculus [6] = assay: Number of survivors on 60th day at dose 40 mg/kg/day in 10 mice implanted with P388 leukemia cell line
Mus musculus [7] = assay: Number of survivors on 30th day at dose 70 mg/kg/day in 10 mice implanted with P388 leukemia cell line
Mus musculus [8] = assay: Number of survivors on 30th day at dose 60 mg/kg/day in 10 mice implanted with P388 leukemia cell line
Mus musculus [9] = assay: Percent increase in life span at dose 60 mg/kg/day in 10 mice implanted with P388 leukemia cell line; method in brief: as §1
Mus musculus [10] = assay: Number of survivors on 60th day at dose 55 mg/kg/day in 10 mice implanted with P388 leukemia cell line
Mus musculus [11] = assay: Number of survivors on 30th day at dose 55 mg/kg/day in 10 mice implanted with P388 leukemia cell line
Mus musculus [12] = assay: Number of survivors on 30th day at dose 30 mg/kg/day in 10 mice implanted with P388 leukemia cell line
Mus musculus [13] = assay: Number of survivors on 60th day at dose 50 mg/kg/day in 10 mice implanted with P388 leukemia cell line
Mus musculus [14] = assay: Percent increase in life span at dose 70 mg/kg/day in 10 mice implanted with P388 leukemia cell line; method in brief: as §1
Mus musculus [15] = assay: Percent increase in life span at dose 55 mg/kg/day in 10 mice implanted with P388 leukemia cell line; method in brief: as §1
Mus musculus [16] = assay: Number of survivors on 60th day at dose 30 mg/kg/day in 10 mice implanted with P388 leukemia cell line
Mus musculus [17] = assay: Percent increase in life span of DBA2 mice after inoculation with L1210 leukemia intravenously at a dose of 50 mg/kg per day; settings: route intravenous
Method in brief: (§2)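 Female DBA2 mice inoculated iv on day 0 with 10^4 L1210 cells; drugs given iv as sulfate salts in physiological saline, mostly once on day 1. %ILS from all deaths and survivors as (T/C × 100) − 100; survivors scored on days 30 and 60.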

Mus musculus [18] = assay: Percent increase in life span at dose 50 mg/kg/day in 10 mice implanted with P388 leukemia cell line; method in brief: as §1
Mus musculus [19] = assay: Percent increase in life span at dose 40 mg/kg/day in 10 mice implanted with P388 leukemia cell line; method in brief: as §1
Mus musculus [20] = assay: Percent increase in life span of DBA2 mice after inoculation with L1210 leukemia intravenously at a dose of 55 mg/kg per day; settings: route intravenous; method in brief: as §2
Mus musculus [21] = assay: Number of survivors on 60th day at dose 60 mg/kg/day in 10 mice implanted with P388 leukemia cell line; method in brief: as §1
Mus musculus [22] = assay: Number of survivors on 30th day at dose 50 mg/kg/day in 10 mice implanted with P388 leukemia cell line
Mus musculus [23] = assay: Number of survivors of DBA2 mice on 60th day after inoculation with L1210 leukemia cell line intravenously at a dose of 55 mg/kg/day; 0/10; settings: route intravenous
Mus musculus [24] = assay: Number of survivors of DBA2 mice on 60th day after inoculation with L1210 leukemia cell line intravenously at a dose of 50 mg/kg/day; 0/10; settings: route intravenous
Mus musculus [25] = assay: Number of survivors of DBA2 mice on 30th day after inoculation with L1210 leukemia cell line intravenously at a dose of 40 mg/kg/day; 0/10; settings: route intravenous
Mus musculus [26] = assay: Percent increase in life span at dose 20 mg/kg/day in 10 mice implanted with P388 leukemia cell line; method in brief: as §1
Mus musculus [27] = assay: Number of survivors on 30th day at dose 20 mg/kg/day in 10 mice implanted with P388 leukemia cell line; 0/10
Mus musculus [28] = assay: Number of survivors on 60th day at dose 45 mg/kg/day in 10 mice implanted with P388 leukemia cell line; 0/10
Mus musculus [29] = assay: Number of survivors on 60th day at dose 40 mg/kg/day in 10 mice implanted with P388 leukemia cell line; 0/10
Mus musculus [30] = assay: Number of survivors of DBA2 mice on 60th day after inoculation with L1210 leukemia cell line intravenously at a dose of 40 mg/kg/day; 0/10; settings: route intravenous
Mus musculus [31] = assay: Number of survivors on 30th day at dose 40 mg/kg/day in 10 mice implanted with P388 leukemia cell line; 0/10
Mus musculus [32] = assay: Number of survivors on 30th day at dose 30 mg/kg/day in 10 mice implanted with P388 leukemia cell line; 1/10
Mus musculus [33] = assay: Number of survivors on 30th day at dose 50 mg/kg/day in 9 mice implanted with P388 leukemia cell line; 0/9
Mus musculus [34] = assay: Number of survivors on 60th day at dose 50 mg/kg/day in 9 mice implanted with P388 leukemia cell line; 0/9
Mus musculus [35] = assay: Number of survivors on 30th day at dose 45 mg/kg/day in 10 mice implanted with P388 leukemia cell line; 2/10
Mus musculus [36] = assay: Number of survivors on 60th day at dose 30 mg/kg/day in 10 mice implanted with P388 leukemia cell line; 0/10
Mus musculus [37] = assay: Percent increase in life span of DBA2 mice after inoculation with L1210 leukemia intravenously at a dose of 40 mg/kg per day; settings: route intravenous
Mus musculus [38] = assay: Number of survivors on 60th day at dose 20 mg/kg/day in 10 mice implanted with P388 leukemia cell line; 0/10
Mus musculus [39] = assay: Percent increase in life span at dose 45 mg/kg/day in 10 mice implanted with P388 leukemia cell line
Mus musculus [40] = assay: Percent increase in life span of DBA2 mice after inoculation with L1210 leukemia intravenously at a dose of 45 mg/kg per day; settings: route intravenous; method in brief: as §2
Mus musculus [41] = assay: Number of survivors of DBA2 mice on 60th day after inoculation with L1210 leukemia cell line intravenously at a dose of 45 mg/kg/day; 0/10; settings: route intravenous
Mus musculus [42] = assay: Number of survivors of DBA2 mice on 30th day after inoculation with L1210 leukemia cell line intravenously at a dose of 45 mg/kg/day; 0/10; settings: route intravenous

CC[C@]1(O)C[C@@H]2C[N@](CCc3c([nH]c4ccccc34)[C@@](C(=O)OC)(c3cc4c(cc3OC)N(C)[C@@]3(C)[C@@](O)(C(=O)N[C@@H](Cc5c[nH]c6ccccc56)C(=O)OC)[C@H](O)[C@]5(CC)C=CCN6CC[C@]43[C@@H]65)C2)C1 gave a Survivors (Mus musculus [1]) of 0, a Survivors (Mus musculus [2]) of 3 and a Survivors (Mus musculus [3]) of 0. The Survivors (Mus musculus [4]) was 0, the ILS at 30 mg/kg/day (Mus musculus [5]) was 33.9% and the Survivors (Mus musculus [6]) was 0. The Survivors (Mus musculus [7]) was 5, the Survivors (Mus musculus [8]) was 3 and the ILS at 60 mg/kg/day (Mus musculus [9]) was 132%. For the same molecule, the Survivors (Mus musculus [10]) was 1, the Survivors (Mus musculus [11]) was 2 and the Survivors (Mus musculus [12]) was 0. It also gave a Survivors (Mus musculus [13]) of 1, an ILS at 70 mg/kg/day (Mus musculus [14]) of 145% and an ILS at 55 mg/kg/day (Mus musculus [15]) of 85.8%. For the same molecule, the Survivors (Mus musculus [16]) was 0, the ILS at 50 mg/kg/day (Mus musculus [17]) was 47.4% and the ILS at 50 mg/kg/day (Mus musculus [18]) was 110%. The ILS at 40 mg/kg/day (Mus musculus [19]) was 42.8%, the ILS at 55 mg/kg/day (Mus musculus [20]) was 60.2% and the Survivors (Mus musculus [21]) was 2. For the same molecule, the Survivors (Mus musculus [22]) was 1, the Survivors (Mus musculus [23]) was 0 and the Survivors (Mus musculus [24]) was 0.

CCOC(=O)[C@@H](Cc1c[nH]c2ccccc12)NC(=O)[C@@]1(O)[C@H](O)[C@]2(CC)C=CCN3CC[C@@]4(c5cc([C@@]6(C(=O)OC)C[C@H]7C[N@](CCc8c6[nH]c6ccccc86)C[C@](O)(CC)C7)c(OC)cc5N(C)[C@@]14C)[C@@H]32 was tested, and the Survivors (Mus musculus [25]) was 0, the ILS at 20 mg/kg/day (Mus musculus [26]) was 18.7% and the Survivors (Mus musculus [27]) was 0. It also gave a Survivors (Mus musculus [28]) of 0, a Survivors (Mus musculus [29]) of 0 and an ILS at 30 mg/kg/day (Mus musculus [5]) of 41.4%. It also gave a Survivors (Mus musculus [30]) of 0, a Survivors (Mus musculus [31]) of 0 and a Survivors (Mus musculus [32]) of 1. For the same molecule, the Survivors (Mus musculus [33]) was 0, the Survivors (Mus musculus [34]) was 0 and the Survivors (Mus musculus [35]) was 2. For the same molecule, the Survivors (Mus musculus [36]) was 0, the ILS at 40 mg/kg/day (Mus musculus [37]) was 21.8% and the Survivors (Mus musculus [38]) was 0. For the same molecule, the ILS at 45 mg/kg/day (Mus musculus [39]) was 85%, the ILS at 45 mg/kg/day (Mus musculus [40]) was 34.6% and the ILS at 50 mg/kg/day (Mus musculus [18]) was 59%. The Survivors (Mus musculus [41]) was 0, the ILS at 40 mg/kg/day (Mus musculus [19]) was 53.8% and the Survivors (Mus musculus [42]) was 0.
